Active and inactive are the calls of the source. No cut-off for these calls is given here. Starred links: 1 amine or outer side, 2 acyl side, 3 side chain; linkers in the order of their positions; H or OH if unused. Positions of bridges follow the written chain, without caps; N, C: chain ends. Non-standard residues stand in square brackets, D forms with d. Residues, ends and D or L forms follow the SMILES beside them. Chains are numbered I, II in the order given. Actinocin(1to9) = Cc1c2oc3c(C)ccc(C(=O)[*:2])c3nc-2c(C(=O)[*:1])c(N)c1=O; NMeV = CN[C@H](C(=O)O)C(C)C; Sar = CNCC(=O)O
Assays:
[1] = test system: Calf thymus DNA; assay: Binding affinity to calf thymus DNA assessed as isosbestic point after 30 mins by spectral analysis; type: nucleic-acid assay; conditions: Bos taurus
[2] = test system: Bacillus spizizenii; assay: Antibacterial activity against Bacillus subtilis ATCC 6633 at 40 ug/ml by cup-plate diffusion assay relative to actinomycin D; type: functional
Method in brief: (§1)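 Cup-plate agar diffusion with 6-mm stainless steel cylinders on nutrient agar seeded with B. subtilis ATCC 6633, incubated at 37 °C. Activity is read as the zone of inhibition, compared with actinomycin D standards. On repeat assays, test concentrations were adjusted to give zones of roughly the same size as the standards.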

[3] = test system: Calf thymus DNA; assay: Binding affinity to calf thymus DNA assessed as hypochromic shift after 30 mins by spectral analysis; type: nucleic-acid assay; conditions: Bos taurus
[4] = test system: Calf thymus DNA; assay: Binding affinity to calf thymus DNA at DNA/drug ratio of 12:1 after 30 mins by ultracentrifugation method; type: nucleic-acid assay; conditions: Bos taurus
Method in brief: (§2)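 Drug at about 5×10^-6 M with calf thymus DNA at 0, 1.94, 2.27, 3.35 and 9.45×10^-5 M in pH 7.00 1 M NaCl–0.008 M Tris buffer, equilibrated 30 min, then spun at 150 000g for 6 h at 25 °C. Free drug was measured in the supernatant. Bound drug was measured by dissolving the pellet in 50% DMF and reading A443 against drug in 50% DMF. Repeated at varied drug/DNA ratios.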

[5] = test system: P388; assay: Antitumor activity against mouse P388 cells allografted in CD2F1 mouse assessed as increase in life span at 25 mg/kg administered daily for 9 days; type: functional
Method in brief: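 P-388 leukaemia in CD2F1 mice, screened by the NCI Drug Research and Development Program. Dosing was by daily injection for 9 days, up to 25 mg/kg per injection. The read-out was increased life span (ILS), with ILS >25% taken as the minimum for activity.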

[6] = test system: Bacillus spizizenii; assay: Antibacterial activity against Bacillus subtilis ATCC 6633 at 40 ug/ml by cup-plate diffusion assay; type: functional; conditions: read-out: IZ; method in brief: as §1
[7] = test system: Calf thymus DNA; assay: Binding affinity to calf thymus DNA assessed as bathochromic shift after 30 mins by spectral analysis; type: nucleic-acid assay; conditions: Bos taurus
[8] = test system: Calf thymus DNA; assay: Binding affinity to calf thymus DNA at DNA/drug ratio of 25:1 after 30 mins by ultracentrifugation method; type: nucleic-acid assay; conditions: Bos taurus; method in brief: as §2
[9] = test system: Calf thymus DNA; assay: Binding affinity to calf thymus DNA assessed as reduction in absorbance after 30 mins by spectral analysis; type: nucleic-acid assay; set-up: scale not given: the % may be the effect or the level left; conditions: Bos taurus
[10] = test system: Bacillus spizizenii; assay: Antibacterial activity against Bacillus subtilis ATCC 6633 at 3.85 ug/ml by cup-plate diffusion assay; type: functional; conditions: read-out: IZ; method in brief: as §1
[11] = test system: Bacillus spizizenii; assay: Antibacterial activity against Bacillus subtilis ATCC 6633 at 2.50 ug/ml by cup-plate diffusion assay; type: functional; conditions: read-out: IZ; method in brief: as §1
[12] = test system: Bacillus spizizenii; assay: Antibacterial activity against Bacillus subtilis ATCC 6633 at 5 ug/ml by cup-plate diffusion assay; type: functional; conditions: read-out: IZ; method in brief: as §1
[13] = test system: Calf thymus DNA; assay: Binding affinity to calf thymus DNA after 30 mins by ultracentrifugation method; type: nucleic-acid assay; conditions: Bos taurus; method in brief: as §2
[14] = test system: Bacillus spizizenii; assay: Antibacterial activity against Bacillus subtilis ATCC 6633 at 0.65 ug/ml by cup-plate diffusion assay; type: functional; conditions: read-out: IZ; method in brief: as §1
[15] = test system: Bacillus spizizenii; assay: Antibacterial activity against Bacillus subtilis ATCC 6633 at 2.35 ug/ml by cup-plate diffusion assay; type: functional; conditions: read-out: IZ; method in brief: as §1
[16] = test system: Bacillus spizizenii; assay: Antibacterial activity against Bacillus subtilis ATCC 6633 at 1.25 ug/ml by cup-plate diffusion assay; type: functional; conditions: read-out: IZ; method in brief: as §1

Row | Compound | Activity [1] | Ratio [2] | Activity [3] | Activity [4] | Activity [5] | zone of inhibition at 40 µg/mL [6] | Activity [7] | Activity [8] | Activity [9] | zone of inhibition at 3.85 µg/mL [10] | zone of inhibition at 2.5 µg/mL [11] | zone of inhibition at 5 µg/mL [12] | Ka [13] | zone of inhibition at 0.65 µg/mL [14] | zone of inhibition at 2.35 µg/mL [15] | zone of inhibition at 1.25 µg/mL [16]
1 | CNC(=O)[C@H](NC(=O)[C@@H](NC(=O)c1c2nc3c(C(=O)N[C@H](C(=O)N[C@@H](C(=O)NC)C(C)C)[C@@H](C)O)ccc(C)c3oc-2c(C)c(=O)c1N)[C@@H](C)O)C(C)C | inactive | 1.1 | inactive | 17% | <=25% | 8.5 mm | inactive | – | – | – | – | – | – | – | – | –
2 | Cc1c2oc3c(C)ccc(C(=O)N[C@H](C(=O)N[C@@H](C(=O)O)C(C)C)[C@@H](C)O)c3nc-2c(C(=O)N[C@H](C(=O)N[C@@H](C(=O)O)C(C)C)[C@@H](C)O)c(N)c1=O | inactive | 5.3 | inactive | – | <=25% | 14.3 mm | inactive | – | – | – | – | – | – | – | – | –
3 | COC(=O)[C@H](NC(=O)[C@@H](NC(=O)c1c2nc3c(C(=O)N[C@H](C(=O)N[C@@H](C(=O)OC)C(C)C)[C@@H](C)O)ccc(C)c3oc-2c(C)c(=O)c1N)[C@@H](C)O)C(C)C | inactive | 9.6 | inactive | – | <=25% | 16.6 mm | inactive | 30% | 10% | – | – | – | – | – | – | –
4 | COC(=O)[C@H](NC(=O)[C@@H](NC(=O)c1c2nc3c(C(=O)N[C@H](C(=O)N[C@@H](C(=O)OC)C(C)C)[C@@H](C)OC(C)=O)ccc(C)c3oc-2c(C)c(=O)c1N)[C@@H](C)OC(C)=O)C(C)C | inactive | – | inactive | – | <=25% | – | inactive | – | – | – | – | – | – | – | – | –
5 | Cc1c2oc3c(C)ccc(C(=O)N[C@@H]4C(=O)N[C@H](C(C)C)C(=O)N5CCC[C@H]5C(=O)N(C)CC(=O)N(C)[C@@H](C(C)C)C(=O)O[C@@H]4C)c3nc-2c(C(=O)N[C@@H]2C(=O)N[C@H](C(C)C)C(=O)N3CCC[C@H]3C(=O)N(C)CC(=O)N(C)[C@@H](C(C)C)C(=O)O[C@@H]2C)c(N)c1=O [DACTINOMYCIN] (I: T[dV]P[Sar][NMeV] / II: T[dV]P[Sar][NMeV]; ester I:1-I:C, II:1-II:C; linker I:N-II:N via Actinocin(1to9)) | Active | – | Active | 70% | <=25% | – | Active | 85% | 30% | 16.6 mm | 14.5 mm | 18.2 mm | 1.56 ×10⁶ /M | 8.5 mm | 14.3 mm | 11.1 mm
6 | COC(=O)[C@@H]1CC(=O)CN1C(=O)[C@H](NC(=O)[C@@H](NC(=O)c1c2nc3c(C(=O)N[C@H](C(=O)N[C@@H](C(=O)N4CC(=O)C[C@H]4C(=O)OC)C(C)C)[C@@H](C)O)ccc(C)c3oc-2c(C)c(=O)c1N)[C@@H](C)O)C(C)C | inactive | – | inactive | – | <=25% | – | inactive | – | – | – | – | – | – | – | – | –
7 | Cc1c2oc3c(C)ccc(C(=O)N[C@H](C(=O)N[C@@H](C(=O)NCCO)C(C)C)[C@@H](C)O)c3nc-2c(C(=O)N[C@H](C(=O)N[C@@H](C(=O)NCCO)C(C)C)[C@@H](C)O)c(N)c1=O | inactive | – | inactive | – | <=25% | – | inactive | – | – | – | – | – | – | – | – | –
8 | Cc1c2oc3c(C)ccc(C(=O)N[C@H](C(=O)N[C@@H](C(=O)NN)C(C)C)[C@@H](C)O)c3nc-2c(C(=O)N[C@H](C(=O)N[C@@H](C(=O)NN)C(C)C)[C@@H](C)O)c(N)c1=O | inactive | – | inactive | – | <=25% | – | inactive | – | – | – | – | – | – | – | – | –
9 | COC(=O)[C@@H]1CCCN1C(=O)[C@H](NC(=O)[C@@H](NC(=O)c1c2nc3c(C(=O)N[C@H](C(=O)N[C@@H](C(=O)N4CCC[C@H]4C(=O)OC)C(C)C)[C@@H](C)O)ccc(C)c3oc-2c(C)c(=O)c1N)[C@@H](C)O)C(C)C | inactive | – | inactive | – | <=25% | – | inactive | – | – | – | – | – | – | – | – | –

From ChEMBL document CHEMBL3244282, “Synthesis and evaluation of bis-dipeptide and bis-tripeptide analogues of actinomycin D” (1978)
